From ChEMBL document CHEMBL1152466, “Hepatitis B virus e antigen loss during adefovir dipivoxil therapy is associated with enhanced virus-specific CD4+ T-cell reactivity” (2008)
Active and inactive are the calls of the source.

Experiments:
PBMC [1] = assay: Increase in HBV-specific IL12p70 level in HBcAg-stimulated human PBMC at 10 to 30 mg per day by ELISA; format: functional, cell-based
Hepatitis B virus [2] = assay: Antiviral activity against HBV infected patients assessed as ALT level at 10 to 30 mg per day after 48 weeks […]; format: functional
Hepatitis B virus [3] = assay: Antiviral activity against HBV infected in human assessed as reduction in serum viral DNA level at 10 to 30 mg per day after 48 weeks; format: functional
Homo sapiens [4] = organism: Homo sapiens; assay: Increase in HBV-specific IFN-gamma-producing CD4+ cell proliferation in patients with […] chronic hepatitis B assessed as [3H]thymidine incorporation after 16 weeks by beta counting relative to baseline; format: functional, organism-based
Summary of the method: (§1)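 Freshly isolated patient PBMC (density gradient) at 2 × 10⁶/ml in RPMI with 10% human AB serum. rHBcAg (1 μg/ml) was added to quadruplicate wells, with tetanus toxoid (0.5 μg/ml) and phytohemagglutinin (1 μg/ml) as controls. After 6 days, 0.5 μCi/well [³H]thymidine pulse and beta counting. Stimulation index = mean cpm antigen/medium. The positive cutoff was mean + 3 SD of 15–20 controls per center.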

Homo sapiens [5] = organism: Homo sapiens; assay: Increase in HBV-specific IFN-gamma-producing CD4+ cell proliferation in patients with […] chronic hepatitis B assessed as [3H]thymidine incorporation after 40 weeks by beta counting relative to baseline; format: functional, organism-based; summary of the method: as §1
Homo sapiens [6] = organism: Homo sapiens; assay: Increase in HBV-specific IFN-gamma-producing CD4+ cell proliferation in patients with […] chronic hepatitis B assessed as [3H]thymidine incorporation after 48 weeks by beta counting relative to baseline; format: functional, organism-based; summary of the method: as §1
Homo sapiens [7] = organism: Homo sapiens; assay: Increase in HBV-specific IFN-gamma-producing CD4+ cell proliferation in patients with […] chronic hepatitis B assessed as [3H]thymidine incorporation by beta counting relative to baseline; format: functional; summary of the method: as §1
PBMC [8] = assay: Increase in HBV-specific IFN-gamma production in HBcAg-stimulated human PBMC assessed as INFgamma production index at 10 to 30 mg per day after 4 weeks […]; format: functional
Summary of the method: (§2)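 PBMC at 3 × 10⁶/ml in RPMI with 10% human AB serum, cultured in quadruplicate for 6 days with or without rHBcAg (1 μg/ml). IFN-γ in cell-free supernatants (kept at −20°C) was measured by ELISA. Index = mean pg/ml IFN-γ of the four HBcAg-stimulated replicates divided by that of medium-only cultures, calculated at each protocol time point.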

PBMC [9] = assay: Increase in HBV-specific IFN-gamma production in HBcAg-stimulated human PBMC assessed as INFgamma production index at 10 to 30 mg per day after 8 weeks by […]; format: functional; summary of the method: as §2
PBMC [10] = assay: Increase in HBV-specific IFN-gamma production in HBcAg-stimulated human PBMC assessed as INFgamma production index at 10 to 30 mg per day after 16 weeks […]; format: functional; summary of the method: as §2
PBMC [11] = assay: Increase in HBV-specific IFN-gamma production in HBcAg-stimulated human PBMC assessed as INFgamma production index at 10 to 30 mg per day after 24 weeks by […]; format: functional; summary of the method: as §2
PBMC [12] = assay: Increase in HBV-specific IFN-gamma production in HBcAg-stimulated human PBMC assessed as INFgamma production index at 10 to 30 mg per day after 40 weeks by […]; format: functional; summary of the method: as §2
PBMC [13] = assay: Increase in HBV-specific IFN-gamma production in HBcAg-stimulated human PBMC assessed as INFgamma production index at 10 to 30 mg per day after 48 weeks by […]; format: functional; summary of the method: as §2
PBMC [14] = assay: Increase in HBV-specific IL8 in HBcAg-stimulated human PBMC at 10 to 30 mg per day by ELISA; format: functional, cell-based
PBMC [15] = assay: Increase in HBV-specific IP10 in HBcAg-stimulated human PBMC at 10 to 30 mg per day by ELISA; format: functional, cell-based
PBMC [16] = assay: Increase in HBV-specific Fas ligand level in HBcAg-stimulated human PBMC at 10 to 30 mg per day by ELISA; format: functional, cell-based
PBMC [17] = assay: Increase in HBV-specific IL2 level in HBcAg-stimulated human PBMC at 10 to 30 mg per day by ELISA; format: functional, cell-based
PBMC [18] = assay: Increase in HBV-specific IL5 level in HBcAg-stimulated human PBMC at 10 to 30 mg per day by ELISA; format: functional, cell-based
Homo sapiens [19] = organism: Homo sapiens; assay: Serum IL10 level in human at baseline at 10 to 30 mg per day by cytometric bead array

## CC(C)(C)C(=O)OCOP(=O)(COCCn1cnc2c(N)ncnc21)OCOC(=O)C(C)(C)C [ADEFOVIR DIPIVOXIL]
PBMC [1]
  Activity: inactive
Hepatitis B virus [2]
  Activity: 35 IU/ml
Hepatitis B virus [3]
  Activity: -5.3 log10CFU/ml
Homo sapiens [4]
  Activity: Active
Homo sapiens [5]
  Activity: Active
Homo sapiens [6]
  Activity: Active
Homo sapiens [7]
  Activity: 15%
PBMC [8]
  Activity: 58.9
PBMC [9]
  Activity: 184.3
PBMC [10]
  Activity: 63.9
PBMC [11]
  Activity: 26.3
PBMC [12]
  Activity: 61.5
PBMC [13]
  Activity: 18
PBMC [14]
  Activity: Active
PBMC [15]
  Activity: Active
PBMC [16]
  Activity: inactive
PBMC [17]
  Activity: inactive
PBMC [18]
  Activity: inactive
Homo sapiens [19]
  Activity: 32 pg/mL
